The source made the active and inactive calls. No cut-off for these calls is given here.
How the values were obtained:
[1] = molecular target: T1, Alpha-2B adrenergic receptor (Homo sapiens) (UniProt P18089); assay: Alpha2b receptor agonism measured as ability to inhibit forskolin-stimulated synthesis of cAMP; NA=not active; format: functional
T1 sequence (whole entry): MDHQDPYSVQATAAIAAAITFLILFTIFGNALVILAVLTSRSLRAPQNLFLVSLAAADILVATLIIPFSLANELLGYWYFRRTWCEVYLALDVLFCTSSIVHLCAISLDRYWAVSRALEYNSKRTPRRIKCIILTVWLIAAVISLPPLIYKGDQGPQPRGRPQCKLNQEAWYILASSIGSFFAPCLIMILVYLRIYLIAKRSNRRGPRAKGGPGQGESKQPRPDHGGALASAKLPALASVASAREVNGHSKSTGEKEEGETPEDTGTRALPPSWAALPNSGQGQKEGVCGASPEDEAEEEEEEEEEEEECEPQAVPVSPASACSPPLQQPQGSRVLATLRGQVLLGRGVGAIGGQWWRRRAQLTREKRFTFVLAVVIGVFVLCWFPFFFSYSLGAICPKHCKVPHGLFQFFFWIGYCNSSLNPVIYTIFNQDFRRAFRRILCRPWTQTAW

[2] = molecular target: T2, Alpha-2A adrenergic receptor (Homo sapiens, UniProt P08913); assay: Inhibitory constant against human Alpha-2A adrenergic receptor expressed in LM(tk-) cells using [3H]rauwolscine; format: cell-based
T2 sequence (P08913 whole entry): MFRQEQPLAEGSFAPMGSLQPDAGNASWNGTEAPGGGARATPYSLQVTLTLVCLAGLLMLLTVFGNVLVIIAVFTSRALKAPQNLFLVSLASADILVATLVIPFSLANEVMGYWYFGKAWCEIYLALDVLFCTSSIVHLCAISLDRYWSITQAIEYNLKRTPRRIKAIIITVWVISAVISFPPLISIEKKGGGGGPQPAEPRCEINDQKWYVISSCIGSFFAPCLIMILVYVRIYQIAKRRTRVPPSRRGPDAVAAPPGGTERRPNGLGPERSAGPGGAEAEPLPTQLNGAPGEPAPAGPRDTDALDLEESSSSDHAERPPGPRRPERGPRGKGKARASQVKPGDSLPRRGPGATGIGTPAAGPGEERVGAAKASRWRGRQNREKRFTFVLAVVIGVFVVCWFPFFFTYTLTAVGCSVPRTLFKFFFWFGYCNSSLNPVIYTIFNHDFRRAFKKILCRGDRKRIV
Method in brief: (§1)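 Equilibrium competition binding against [3H]rauwolscine on membranes from cultured cells stably transfected with cloned human alpha2 subtypes: alpha2A and alpha2C in LM(tk-) cells, alpha2B in Y-1 cells. Equilibrium inhibition constants were estimated by nonlinear regression and reported as pKi.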

[3] = molecular target: T3, Alpha-2C adrenergic receptor (Homo sapiens, UniProt P18825); assay: (§2) Alpha2c receptor agonism measured as ability to inhibit forskolin-stimulated synthesis of cAMP; format: functional
T3 sequence (P18825 whole entry): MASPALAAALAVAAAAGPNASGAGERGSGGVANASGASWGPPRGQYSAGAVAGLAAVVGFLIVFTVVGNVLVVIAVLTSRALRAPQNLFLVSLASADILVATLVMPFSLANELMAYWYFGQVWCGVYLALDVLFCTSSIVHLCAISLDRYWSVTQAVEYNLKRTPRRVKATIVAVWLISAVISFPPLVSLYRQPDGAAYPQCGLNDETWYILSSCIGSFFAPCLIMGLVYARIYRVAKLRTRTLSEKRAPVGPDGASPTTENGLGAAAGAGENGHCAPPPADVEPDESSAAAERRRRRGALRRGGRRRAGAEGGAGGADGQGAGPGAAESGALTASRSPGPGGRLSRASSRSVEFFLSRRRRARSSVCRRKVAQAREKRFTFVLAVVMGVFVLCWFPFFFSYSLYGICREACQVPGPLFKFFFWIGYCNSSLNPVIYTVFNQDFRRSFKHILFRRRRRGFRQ

[4] = molecular target: T3, Alpha-2C adrenergic receptor; assay: Inhibitory constant, using [3H]rauwolscine in LM(tk-) cells stably transfected with cloned human Alpha-2C adrenergic receptor; format: cell-based; method in brief: as §1
[5] = molecular target: T4, Alpha-2B adrenergic receptor (Homo sapiens, UniProt P18089); assay: Inhibitory constant against human Alpha-2B adrenergic receptor expressed in Y-1 cells using [3H]rauwolscine; format: cell-based; method in brief: as §1
T4 sequence (P18089 whole entry): T1 sequence (whole entry)

[6] = molecular target: T2, Alpha-2A adrenergic receptor; assay: Alpha-2A adrenergic receptor agonism measured as ability to inhibit forskolin-stimulated synthesis of cAMP; format: functional
[7] = molecular target: T3, Alpha-2C adrenergic receptor; assay: Alpha-2C adrenergic receptor agonism measured as ability to inhibit forskolin-stimulated synthesis of cAMP; format: functional
[8] = molecular target: T3, Alpha-2C adrenergic receptor; assay: Inhibitory constant determined using [3H]rauwolscine in LM(tk-) cells stably transfected with cloned human Alpha-2C adrenergic receptor; format: cell-based; method in brief: as §1
[9] = molecular target: T4, Alpha-2B adrenergic receptor; assay: (§3) Alpha-2B adrenergic receptor agonism measured as ability to inhibit forskolin-stimulated synthesis of cAMP; format: functional
[10] = molecular target: T5, Alpha-2A adrenergic receptor (Homo sapiens) (UniProt P08913); assay: Alpha-2A adrenergic receptor agonism measured as ability to inhibit forskolin-stimulated synthesis of cAMP; NA=not active; format: functional
T5 sequence (whole entry): T2 sequence (P08913 whole entry)

[11] = molecular target: T1, Alpha-2B adrenergic receptor (Homo sapiens); assay: Alpha-2B adrenergic receptor agonism measured as ability to inhibit forskolin-stimulated synthesis of cAMP; NA=not active; format: functional
[12] = molecular target: T1, Alpha-2B adrenergic receptor (Homo sapiens); assay: Alpha-2B adrenergic receptor agonism measured as ability to inhibit forskolin-stimulated synthesis of cAMP; NA=not active (IA< 0.3); format: functional
[13] = molecular target: T6, Alpha-2C adrenergic receptor (Homo sapiens) (UniProt P18825); assay: Alpha2c receptor agonism measured as ability to inhibit forskolin-stimulated synthesis of cAMP; NA=not active (IA< 0.3); format: functional
T6 sequence (whole entry): T3 sequence (P18825 whole entry)

[14] = molecular target: T6, Alpha-2C adrenergic receptor (Homo sapiens); assay: Alpha2c receptor agonism measured as ability to inhibit forskolin-stimulated synthesis of cAMP; NA=not active; format: functional
[15] = molecular target: T6, Alpha-2C adrenergic receptor (Homo sapiens); assay: as §2; format: functional
[16] = molecular target: T1, Alpha-2B adrenergic receptor (Homo sapiens); assay: as §3; format: functional
[17] = molecular target: T5, Alpha-2A adrenergic receptor (Homo sapiens); assay: Alpha2a receptor agonism measured as ability to inhibit forskolin-stimulated synthesis of cAMP; format: functional
[18] = molecular target: T1, Alpha-2B adrenergic receptor (Homo sapiens); assay: Alpha2b receptor agonism measured as ability to inhibit forskolin-stimulated synthesis of cAMP;NA=not active; format: functional
[19] = molecular target: T6, Alpha-2C adrenergic receptor (Homo sapiens); assay: Alpha-2C adrenergic receptor agonism measured as ability to inhibit forskolin-stimulated synthesis of cAMP; NA=not active; format: functional

Row | Compound | Ki [2] [nM] | EC50 [3] [nM] | Ki [4] [nM] | Ki [5] [nM] | EC50 [6] [nM] | alpha-2A agonist activity [10] | NA [11] | further results
1 | c1ccc(CCC[C@H]2C3CCC(C3)[C@H]2NC2=NCCO2)cc1 (some centres not stated) | 30.9 | 60.3 | 123 | 141 | 34.7 | – | – | NA [1]: inactive
2 | CCC[C@H]1CCCC[C@@H]1NC1=NCCO1 | 2.95 | – | – | 5.89 | 1.62 | – | – | EC50 [7]: 4.07 nM; Ki [8]: 24.5 nM; EC50 [9]: 9.33 nM
3 | c1ccc(CCC[C@H]2CCCC[C@@H]2NC2=NCCO2)cc1 | 15.1 | 26.9 | 32.4 | 32.4 | – | inactive | inactive | –
4 | c1ccc(C[C@H]2CCCC[C@@H]2NC2=NCCO2)cc1 | 20.9 | – | 66.1 | 40.7 | – | inactive | – | NA [12]: inactive; NA [13]: inactive
5 | c1ccc(CC[C@H]2CCCC[C@@H]2NC2=NCCO2)cc1 | 1.45 | – | 10.7 | 6.92 | – | – | inactive | NA [10]: inactive; NA [14]: inactive
6 | CCC[C@H]1C2CCC(C2)[C@H]1NC1=NCCO1 (some centres not stated) | 28.2 | 21.4 | 123 | 91.2 | 11 | – | – | Intrinsic activity [15]: 0.9; Intrinsic activity [16]: 0.4; EC50 [9]: 562 nM; Intrinsic activity [17]: 0.9
7 | c1ccc(C[C@H]2C3CCC(C3)[C@H]2NC2=NCCO2)cc1 (some centres not stated) | 13.8 | 13.8 | 79.4 | 40.7 | – | inactive | – | NA [18]: inactive
8 | C(=C\c1ccccc1)/C[C@H]1C2CCC(C2)[C@H]1NC1=NCCO1 (some centres not stated) | 15.8 | 2 | 85.1 | 102 | 70.8 | – | – | NA [1]: inactive
9 | c1ccc([C@H]2CCCC[C@@H]2NC2=NCCO2)cc1 | 18.2 | – | 52.5 | 22.4 | – | inactive | inactive | NA [19]: inactive

From ChEMBL document CHEMBL1132926, “2-amino-2-oxazolines as subtype selective alpha(2) adrenoceptor agonists” (J Med Chem, 2000)
